Assay results: ChEMBL document CHEMBL5303300, “EUbOPEN Chemogenomics Library - Multiplex” (2023)
Values joined by “and” are separate entries in the source; they are usually repeats but may differ in a detail not shown here. Identical values can stand only once.

System: Fibroblast
Test: Multiplex assay against human fibroblast
Type: toxicity, cell-based
Conditions: number of replicates 2
Summary of the method: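 On a CQ1 microscope at 37°C and 5% CO2, live cells were imaged after compound addition. They had been stained at seeding with Hoechst33342, BioTracker Green Microtubule Cytoskeleton Dye, MitoTracker Red and Annexin V Alexa Fluor 680. CellPathfinder machine-learning gating assigned cells to Hoechst high-intensity objects or normal cells, normal cells to healthy, pyknosed or fragmented nuclei, and pyknosed cells to mitotic or apoptotic. Tubulin, mitochondrial-mass and membrane-permeability phenotypes are per cents of healthy-nucleus cells.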

[1] = 12 h, 1 µM, compound concentration 1 uM
[2] = 12 h, 10 µM, compound concentration 10 uM
[3] = 24 h, 1 µM, compound concentration 1 uM
[4] = 24 h, 10 µM, compound concentration 10 uM
[5] = 48 h, 1 µM, compound concentration 1 uM
[6] = 48 h, 10 µM, compound concentration 10 uM

For `COc1cc(Nc2cnc(C#N)c(O[C@H](C)CN(C)C)n2)ncc1-c1cnn(C)c1`, the “Population Apoptotic (%)” value [1] was 37% and 47%, the “Population Fragmented Nuclei (%)” value [1] was 12% and 13% and the “Population Healthy Nuclei (%)” value [1] was 67% and 77%. For the same compound, the “Population Hoechst High Intensity Objects (%)” value [1] was 0%, the “Population Membrane Permeable-Phenotype (%)” value [1] was 3% and 2% and the “Population Mitochondria Different-Phenotype (%)” value [1] was 1%. The “Population Mitotic Cells (%)” value [1] was 62% and 52%, the “Population Normal (%)” value [1] was 100% and the “Population Pyknosed Nuclei (%)” value [1] was 20% and 9%. For the same compound, the “Population Tubulin-Different-Phenotype (%)” value [1] was 11% and 3%, the “Total Cell Count” value [1] was 185 and 222 and the “Population Apoptotic (%)” value [2] was 37% and 41%. The “Population Fragmented Nuclei (%)” value [2] was 24% and 26%, the “Population Healthy Nuclei (%)” value [2] was 69% and 64% and the “Population Hoechst High Intensity Objects (%)” value [2] was 0%. The “Population Membrane Permeable-Phenotype (%)” value [2] was 2% and 4%, the “Population Mitochondria Different-Phenotype (%)” value [2] was 0% and the “Population Mitotic Cells (%)” value [2] was 62% and 58%. For the same compound, the “Population Normal (%)” value [2] was 99% and 100%, the “Population Pyknosed Nuclei (%)” value [2] was 5% and 8% and the “Population Tubulin-Different-Phenotype (%)” value [2] was 26% and 17%. The “Total Cell Count” value [2] was 300 and 346, the “Population Apoptotic (%)” value [3] was 50% and 40% and the “Population Fragmented Nuclei (%)” value [3] was 9% and 11%. For the same compound, the “Population Healthy Nuclei (%)” value [3] was 80% and 78%, the “Population Hoechst High Intensity Objects (%)” value [3] was 0% and the “Population Membrane Permeable-Phenotype (%)” value [3] was 2% and 3%. The “Population Mitochondria Different-Phenotype (%)” value [3] was 2% and 1%, the “Population Mitotic Cells (%)” value [3] was 50% and 60% and the “Population Normal (%)” value [3] was 100%. The “Population Pyknosed Nuclei (%)” value [3] was 9%, the “Population Tubulin-Different-Phenotype (%)” value [3] was 13% and 5% and the “Total Cell Count” value [3] was 168 and 206. For the same compound, the “Population Apoptotic (%)” value [4] was 61% and 70%, the “Population Fragmented Nuclei (%)” value [4] was 28% and 29% and the “Population Healthy Nuclei (%)” value [4] was 67% and 65%. For the same compound, the “Population Hoechst High Intensity Objects (%)” value [4] was 1% and 0%, the “Population Membrane Permeable-Phenotype (%)” value [4] was 3% and 0% and the “Population Mitochondria Different-Phenotype (%)” value [4] was 1% and 0%. For the same compound, the “Population Mitotic Cells (%)” value [4] was 38% and 30%, the “Population Normal (%)” value [4] was 98% and 100% and the “Population Pyknosed Nuclei (%)” value [4] was 4% and 5%. The “Population Tubulin-Different-Phenotype (%)” value [4] was 24% and 13%, the “Total Cell Count” value [4] was 292 and 355 and the “Population Apoptotic (%)” value [5] was 43% and 64%. The “Population Fragmented Nuclei (%)” value [5] was 14% and 12%, the “Population Healthy Nuclei (%)” value [5] was 75% and 80% and the “Population Hoechst High Intensity Objects (%)” value [5] was 0%. The “Population Membrane Permeable-Phenotype (%)” value [5] was 0% and 1%, the “Population Mitochondria Different-Phenotype (%)” value [5] was 0% and the “Population Mitotic Cells (%)” value [5] was 56% and 35%. For the same compound, the “Population Normal (%)” value [5] was 100%, the “Population Pyknosed Nuclei (%)” value [5] was 9% and 6% and the “Population Tubulin-Different-Phenotype (%)” value [5] was 8% and 1%. For the same compound, the “Total Cell Count” value [5] was 170 and 205, the “Population Apoptotic (%)” value [6] was 43% and 75% and the “Population Fragmented Nuclei (%)” value [6] was 27% and 30%. For the same compound, the “Population Healthy Nuclei (%)” value [6] was 66%, the “Population Hoechst High Intensity Objects (%)” value [6] was 0% and the “Population Membrane Permeable-Phenotype (%)” value [6] was 1% and 2%. The “Population Mitochondria Different-Phenotype (%)” value [6] was 0%, the “Population Mitotic Cells (%)” value [6] was 56% and 25% and the “Population Normal (%)” value [6] was 100% and 99%. The “Population Pyknosed Nuclei (%)” value [6] was 5% and 3%, the “Population Tubulin-Different-Phenotype (%)” value [6] was 29% and 12% and the “Total Cell Count” value [6] was 312 and 369.

`CCCNc1ccc2ncc(-c3ccncc3)n2n1` was tested, and the “Population Apoptotic (%)” value [1] was 30% and 34%, the “Population Fragmented Nuclei (%)” value [1] was 4% and 14% and the “Population Healthy Nuclei (%)” value [1] was 65% and 63%. The “Population Hoechst High Intensity Objects (%)” value [1] was 0%, the “Population Membrane Permeable-Phenotype (%)” value [1] was 14% and 6% and the “Population Mitochondria Different-Phenotype (%)” value [1] was 0%. For the same compound, the “Population Mitotic Cells (%)” value [1] was 69% and 65%, the “Population Normal (%)” value [1] was 100% and the “Population Pyknosed Nuclei (%)” value [1] was 29% and 21%. The “Population Tubulin-Different-Phenotype (%)” value [1] was 18% and 9%, the “Total Cell Count” value [1] was 144 and 202 and the “Population Apoptotic (%)” value [2] was 51% and 53%. For the same compound, the “Population Fragmented Nuclei (%)” value [2] was 12% and 10%, the “Population Healthy Nuclei (%)” value [2] was 70% and 75% and the “Population Hoechst High Intensity Objects (%)” value [2] was 0%. For the same compound, the “Population Membrane Permeable-Phenotype (%)” value [2] was 4% and 3%, the “Population Mitochondria Different-Phenotype (%)” value [2] was 5% and 1% and the “Population Mitotic Cells (%)” value [2] was 48% and 46%. For the same compound, the “Population Normal (%)” value [2] was 100%, the “Population Pyknosed Nuclei (%)” value [2] was 17% and 13% and the “Population Tubulin-Different-Phenotype (%)” value [2] was 27% and 17%. For the same compound, the “Total Cell Count” value [2] was 157 and 204, the “Population Apoptotic (%)” value [3] was 38% and 42% and the “Population Fragmented Nuclei (%)” value [3] was 9% and 14%. For the same compound, the “Population Healthy Nuclei (%)” value [3] was 61% and 63%, the “Population Hoechst High Intensity Objects (%)” value [3] was 0% and the “Population Membrane Permeable-Phenotype (%)” value [3] was 9% and 8%. For the same compound, the “Population Mitochondria Different-Phenotype (%)” value [3] was 2% and 1%, the “Population Mitotic Cells (%)” value [3] was 61% and 57% and the “Population Normal (%)” value [3] was 100%. The “Population Pyknosed Nuclei (%)” value [3] was 29% and 21%, the “Population Tubulin-Different-Phenotype (%)” value [3] was 25% and 13% and the “Total Cell Count” value [3] was 143 and 193. For the same compound, the “Population Apoptotic (%)” value [4] was 75% and 65%, the “Population Fragmented Nuclei (%)” value [4] was 18% and 15% and the “Population Healthy Nuclei (%)” value [4] was 65% and 68%. For the same compound, the “Population Hoechst High Intensity Objects (%)” value [4] was 0%, the “Population Membrane Permeable-Phenotype (%)” value [4] was 5% and 3% and the “Population Mitochondria Different-Phenotype (%)” value [4] was 8% and 7%. For the same compound, the “Population Mitotic Cells (%)” value [4] was 25% and 34%, the “Population Normal (%)” value [4] was 99% and 100% and the “Population Pyknosed Nuclei (%)” value [4] was 16%. For the same compound, the “Population Tubulin-Different-Phenotype (%)” value [4] was 33% and 30%, the “Total Cell Count” value [4] was 151 and 200 and the “Population Apoptotic (%)” value [5] was 55% and 59%. For the same compound, the “Population Fragmented Nuclei (%)” value [5] was 14% and 20%, the “Population Healthy Nuclei (%)” value [5] was 57% and 59% and the “Population Hoechst High Intensity Objects (%)” value [5] was 0%. For the same compound, the “Population Membrane Permeable-Phenotype (%)” value [5] was 15% and 8%, the “Population Mitochondria Different-Phenotype (%)” value [5] was 1% and 0% and the “Population Mitotic Cells (%)” value [5] was 44% and 40%. The “Population Normal (%)” value [5] was 100% and 99%, the “Population Pyknosed Nuclei (%)” value [5] was 28% and 19% and the “Total Cell Count” value [5] was 150 and 228. The “Population Apoptotic (%)” value [6] was 61% and 80%, the “Population Fragmented Nuclei (%)” value [6] was 14% and 13% and the “Population Healthy Nuclei (%)” value [6] was 60% and 61%. The “Population Hoechst High Intensity Objects (%)” value [6] was 0%, the “Population Membrane Permeable-Phenotype (%)” value [6] was 11% and 4% and the “Population Mitochondria Different-Phenotype (%)” value [6] was 6% and 5%. For the same compound, the “Population Mitotic Cells (%)” value [6] was 38% and 20%, the “Population Normal (%)” value [6] was 99% and the “Population Pyknosed Nuclei (%)” value [6] was 24% and 25%. For the same compound, the “Population Tubulin-Different-Phenotype (%)” value [6] was 45% and 33% and the “Total Cell Count” value [6] was 149 and 198.
